# Apaf1 activ: activates human Apaf-1 apoptosome; Apaf-1 apoptosome caspase-3 activation, DEVD-Rh110 fluorescence; hits give low values; activity change, negative = activation, % at 20 µM; 0.31% of 330,000 active; O14727;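 active = activity change at or below -40% at 20 µM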
#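 Material: reconstituted apoptosome of Apaf-1, cytochrome c, caspase-9, procaspase-3; times: 30 min preincubation, 50 min reaction, room temperature; measured by: fluorescence, 540 nm emission, 480 nm excitation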
# Rh110 act interf: Rh110 signal interference in Apaf-1 activator counter-screen; shares compounds with Apaf1 activ; Rh110 fluorescence interference, quenched caspase reaction, Ex480/Em540; fluorescence interference (activity change), % at 20 µM, hits read low; 980 tested, under 10 active; AID 504616;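 active = mean activity change at or below -40% when tested at 20 µM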
# Apaf-1 act conf: confirmation of human Apaf-1 activators; shares compounds with Apaf1 activ; reconstituted apoptosome caspase-3 activity, DEVD-Rh110 fluorescence; hits give low values; activity change, negative = activation, % at 20 µM; 5% of 980 active; AID 504617;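 active = mean activity change at or below -40%, meaning activation of 40% or more, at 20 µM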
# Numbers stand for hits; i = inactive. These entries were drawn from the full list.
SMILES,Apaf1 activ,others
CN(Cc1ccc(F)cc1)C(=O)CNC(=O)c1cccs1,i,
Cc1cccc(CC(=O)Nc2ccon2)c1,-278,Rh110 act interf=i;Apaf-1 act conf=i
O=C1C(NS(=O)(=O)c2cccs2)=C(N2CCN(c3ccccc3)CC2)C(=O)c2ccccc21,i,
O=c1cccccc1NCc1ccccc1,i,
O=C(N/N=C/c1ccc(-c2ccccc2[N+](=O)[O-])o1)c1cccnc1,i,
CCOC(=O)c1c(NC(=O)c2cccs2)sc(C)c1CC,i,
CCOC(=O)c1c(C)c(C(=O)NCC2CCCO2)c(C)n1C (configuration not stated),-59,Rh110 act interf=i;Apaf-1 act conf=i
CCN(CC)CCOC(=O)c1ccc(NC(=O)CCCN2C(=O)S/C(=C/c3ccc(OC)cc3)C2=S)cc1,i,
NC1=NC[C@H](c2ccccc2)N1CCc1cc(C(F)(F)F)cc(C(F)(F)F)c1,i,
